In ChEMBL document CHEMBL1124280, “Synthesis and biological evaluation of isomeric dinucleoside monophosphates and monomethylphosphonates of 9-beta-D-arabinofuranosyladenine and related analogues” (1988) one finds IC50, MCC and MIC data, which are given here for six compounds.

What all share (assay type): functional
The subject of assay [1] is FM3A. Put plainly: Inhibitory effect on proliferation of Murine mammary Carcinoma (FM3A). As to conditions: Mus musculus, read-out: ID50 (the source's name).
In assay [2] the test system is HeLa. Put plainly: Minimum cytotoxic concentration against vaccinia virus in aneuploid (Hela) human cells. A digest of the protocol:
(§1)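 Uninfected confluent monolayers (rabbit kidney, HeLa, Vero or E6SM) were incubated with compound for the same time as the antiviral assay. The value is the lowest concentration (µg/mL) that causes a microscopically detectable change in normal cell morphology.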

In assay [3] the test system is HeLa. Briefly: Minimum inhibitory concentration against vaccinia virus in aneuploid (Hela) human cells.
The species entered for assay [4] is Homo sapiens. Briefly: Minimum cytotoxic concentration in diploid (E6SM) human cell culture. Summed up: as §1
For assay [5], the species on record is Homo sapiens. Put plainly: Minimum inhibitory concentration against vaccinia virus in diploid (E6SM) human cell culture.
The species named for assay [6] is Homo sapiens. Put plainly: Inhibitory effect on proliferation of Human B-Lymphoblast (Raji). As to conditions: read-out: ID50 (the source's name).
The subject of assay [7] is L1210. Put plainly: Inhibitory effect on Proliferation of Murine Leukemia (L1210). To be noted: Mus musculus, read-out: ID50 (the source's name).
The species named for assay [8] is Oryctolagus cuniculus. Put plainly: Minimum cytotoxic concentration against herpes simplex virus in primary rabbit kidney cell cultures. Summed up:
as §1

The species named for assay [9] is Oryctolagus cuniculus. Briefly: Antiviral activity in primary rabbit kidney cell cultures against Herpes Simplex virus type 1 (Fstrain).
Assay [10] is filed under the species Oryctolagus cuniculus. Briefly: Antiviral activity in primary rabbit kidney cell cultures against Herpes Simplex virus type 1 (KOS strain).
The species entered for assay [11] is Oryctolagus cuniculus. Put plainly: Antiviral activity in primary rabbit kidney cell cultures against Herpes Simplex virus type 1 (McIntyre strain).
For assay [12], the species on record is Oryctolagus cuniculus. Briefly: Antiviral activity in primary rabbit kidney cell cultures against Herpes Simplex virus type 1 (TK-strain B2006).
The species entered for assay [13] is Oryctolagus cuniculus. Briefly: Antiviral activity in primary rabbit kidney cell cultures against Herpes Simplex virus type 1 (TK-strain VMW I837).
The species named for assay [14] is Oryctolagus cuniculus. Briefly: Antiviral activity in primary rabbit kidney cell cultures against Herpes simplex virus type 2 Strain 196.
Assay [15] is filed under the species Oryctolagus cuniculus. Briefly: Antiviral activity in primary rabbit kidney cell cultures against Herpes simplex virus type 2 Strain G.
For assay [16], the species on record is Oryctolagus cuniculus. Briefly: Antiviral activity in primary rabbit kidney cell cultures against Herpes simplex virus type 2 Strain Lyons.
For assay [17], the species on record is Oryctolagus cuniculus. Put plainly: Antiviral activity in primary rabbit kidney cell cultures against vesicular stomatitis virus.
Assay [18] is described as follows: Inhibitory effect on proliferation of Human T-Lymphoblast (Molt/4F) cells. As to conditions: read-out: ID50 (the source's name).
The subject of assay [19] is Vero. Briefly: Minimum inhibitory concentration against vaccinia virus in vero cells of African green monkey kidney. As to conditions: Chlorocebus sabaeus.
The test system of assay [20] is Vero. Briefly: Minimum cytotoxic concentration in vero cells of African green monkey kidney. To be noted: Chlorocebus sabaeus. Summed up:
as §1

Assay [21] is filed under the species Oryctolagus cuniculus. Put plainly: Antiviral activity in primary rabbit kidney cell cultures against vaccinia virus.

Structures are written as SMILES. Values after ≈ are worked out from the molar mass of the structure shown.

With `Nc1ncnc2c1ncn2[C@@H]1O[C@H](CO)[C@@H](O)[C@@H]1O` [VIDARABINE], the IC50 in assay [1] was found to be 21.1 µg/mL (≈ 79 µM); in [6] it was 25.9 µg/mL (≈ 96.9 µM); in assay [7], 21 µg/mL (≈ 78.6 µM); in assay [18] it was 16.7 µg/mL (≈ 62.5 µM). Also, the MCC in assay [2] was over 200 µg/mL; in assay [4], over 400 µg/mL; in assay [8] it was over 100 µg/mL; in assay [20], at least 400 µg/mL. Also, the MIC in assay [3] is 20 µg/mL (≈ 74.8 µM); in assay [5], 7 µg/mL (≈ 26.2 µM); in assay [9], 7 µg/mL (≈ 26.2 µM); in assay [10], 20 µg/mL (≈ 74.8 µM); in assay [11], 10 µg/mL (≈ 37.4 µM); in [12], 20 µg/mL (≈ 74.8 µM). Besides, the MIC in [13] came out at 20 µg/mL (≈ 74.8 µM); in [14], 20 µg/mL (≈ 74.8 µM); in assay [15] it was 7 µg/mL (≈ 26.2 µM); in assay [16] it was 7 µg/mL (≈ 26.2 µM); in [17], 20 µg/mL (≈ 74.8 µM); in assay [19], 70 µg/mL (≈ 262 µM). In addition, in [21], the MIC turned out to be 2 µg/mL (≈ 7.48 µM).
Regarding `Nc1ncnc2c1ncn2[C@@H]1O[C@H](COP(=O)(O)O)[C@@H](O)[C@@H]1O` [VIDARABINE PHOSPHATE], the IC50 is 23.9 µg/mL in assay [1], 32.6 µg/mL in [6], 24.2 µg/mL in [7] and 18.5 µg/mL in [18]. For the same compound, the MCC in assay [2] is at least 400 µg/mL; in assay [4], at least 400 µg/mL; in assay [8], over 100 µg/mL; in assay [20], at least 200 µg/mL. In addition, the MIC amounted to 20 µg/mL in [3]; 7 µg/mL in [5]; 7 µg/mL in assay [9]; 20 µg/mL in assay [10]; 10 µg/mL in assay [11]; 20 µg/mL in assay [12]. Further, the MIC in [13] is 20 µg/mL; in assay [14], 20 µg/mL; in assay [15] it was 7 µg/mL; in [16], 2 µg/mL; in [17], over 400 µg/mL; in [19] it was 20 µg/mL. The MIC in [21] was 0.2 µg/mL.
As to `Nc1ncnc2c1ncn2[C@@H]1O[C@H](CO)[C@@H](OP(=O)([O-])O[C@H]2[C@H](O)[C@H](n3cnc4c(N)ncnc43)O[C@@H]2CO)[C@@H]1O.[Na+]`, the IC50 in assay [1], in assay [6], in [7] and in assay [18] was over 100 µg/mL in each case. For the same compound, the MCC in [2] is at least 400 µg/mL; in assay [4], over 400 µg/mL; in assay [8], over 400 µg/mL; in [20] it was at least 400 µg/mL. The MIC in assay [3], in assay [5], in assay [9], in assay [10], in assay [11] and in assay [12] was over 400 µg/mL in each case. In addition, the MIC in [13], in [14], in assay [15], in assay [16], in assay [17] and in [19] was over 400 µg/mL in each case. The MIC in [21] worked out at 300 µg/mL.
Take `Nc1ncnc2c1ncn2C1O[C@H](CO)[C@@H](OP(=O)([O-])OC[C@H]2OC(n3cnc4c(N)ncnc43)[C@H](O)[C@H]2O)[C@@H]1O.[Na+]` (stereo partly specified): the IC50 in assay [1] amounted to 20.4 µg/mL; in [6], 32.3 µg/mL; in assay [7], 10 µg/mL; in assay [18], 23.3 µg/mL. The MCC in assay [2] was 100 µg/mL; in [4] it was at least 400 µg/mL; in assay [8], 100 µg/mL; in [20] it was over 40 µg/mL. Besides, the MIC in [3] is 20 µg/mL; in assay [5] it was 10 µg/mL; in assay [9], 10 µg/mL; in assay [10] it was 20 µg/mL; in assay [11] it was 7 µg/mL; in assay [12] it was 20 µg/mL. Moreover, the MIC is 20 µg/mL in [13]; 20 µg/mL in [14]; 7 µg/mL in assay [15]; 2 µg/mL in assay [16]; over 40 µg/mL in assay [17]; 20 µg/mL in [19]. This compound had an MIC in assay [21] of 2 µg/mL.
As for `Nc1ncnc2c1ncn2[C@@H]1O[C@H](COP(=O)([O-])OC[C@H]2O[C@H](n3cnc4c(N)ncnc43)[C@@H](O)[C@@H]2O)[C@@H](O)[C@@H]1O.[Na+]`, the IC50 was 86.6 µg/mL in assay [1], over 100 µg/mL in [6], over 100 µg/mL in assay [7] and 43 µg/mL in assay [18]. Further, the MCC is over 400 µg/mL in assay [2], at least 400 µg/mL in assay [4], over 400 µg/mL in [8] and over 400 µg/mL in [20]. Besides, the MIC in assay [3] came out at 200 µg/mL; in assay [5], 20 µg/mL; in assay [9], 70 µg/mL; in assay [10], 70 µg/mL; in [11], 70 µg/mL; in [12] it was 300 µg/mL. Also, the MIC in [13] was 150 µg/mL; in [14], 100 µg/mL; in [15] it was 70 µg/mL; in assay [16], 20 µg/mL; in assay [17], over 400 µg/mL; in [19], 70 µg/mL. For the same compound, in assay [21], the MIC came to 7 µg/mL.
`Nc1ncnc2c1ncn2C1O[C@H](CO)C(OP(=O)([O-])OC[C@H]2OC(n3cnc4c(N)ncnc43)[C@@H](O)[C@@H]2O)[C@@H]1O.[Na+]` (stereo partly specified): the IC50 worked out at 22.4 µg/mL in assay [1], 30 µg/mL in assay [6], 22.2 µg/mL in [7] and 13.6 µg/mL in assay [18]. Also, the MCC in assay [2] is at least 200 µg/mL; in [4], over 400 µg/mL; in assay [8], over 200 µg/mL; in assay [20], over 400 µg/mL. The MIC in assay [3] came to 20 µg/mL; in assay [5] it was 2 µg/mL; in assay [9], 10 µg/mL; in assay [10], 20 µg/mL; in assay [11], 10 µg/mL; in assay [12], 20 µg/mL. The MIC in assay [13] was 20 µg/mL; in [14], 7 µg/mL; in [15] it was 7 µg/mL; in assay [16] it was 2 µg/mL; in [17], over 100 µg/mL; in [19] it was 20 µg/mL. This compound yielded an MIC in [21] of 0.2 µg/mL.
